This note sets out measurements from ChEMBL document CHEMBL3091395, “Discovery of Octahydroindenes as PAR1 Antagonists” (ACS Med Chem Lett, 2013).

SMILES strings stand for the structures.

Test system in one data set: not listed separately
Description: Cytotoxicity against human HepG2 cells assessed as ATP contents at 30 uM after 24 hrs relative to control. The format is cell-based. To be noted: read-out: Activity. The method in brief: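 HepG2 cells were exposed to compound at 30 μM. Cellular ATP content was measured 24 h after compound addition and expressed as % of vehicle-treated control.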
On to `CS(=O)(=O)OC1C[C@@H]2CCCC[C@@H]2[C@H]1/C=C/c1ccc(-c2cccc(F)c2)cn1` (mixture of isomers), for which the viability at 24 h, 30 µM turned out to be 94%.

Take `CN(C1C[C@@H]2CCCC[C@@H]2[C@H]1/C=C/c1ccc(-c2cccc(F)c2)cn1)S(C)(=O)=O` (mixture of isomers): the viability at 24 h, 30 µM is 95%.

For `O=C1NCC2(C[C@@H]3CCCC[C@@H]3[C@H]2/C=C/c2ccc(-c3cccc(F)c3)cn2)O1` (mixture of isomers), the viability at 24 h, 30 µM is 101%.

Consider `CC(=O)N(C)C1C[C@@H]2CCCC[C@@H]2[C@H]1/C=C/c1ccc(-c2cccc(F)c2)cn1` (mixture of isomers), for which the viability at 24 h, 30 µM stood at 98%.

With `CC1(OC(N)=O)C[C@@H]2CCCC[C@@H]2[C@H]1/C=C/c1ccc(-c2cccc(F)c2)cn1` (mixture of isomers), the viability at 24 h, 30 µM came out at 99%.

On to `Fc1cccc(-c2ccc(/C=C/[C@@H]3[C@H]4CCCC[C@H]4CC34OCCO4)nc2)c1` (racemic), for which the viability at 24 h, 30 µM came out at 97%.

`CCOC(=O)N[C@@H]1CC[C@@H]2[C@@H](C1)C[C@H]1C(=O)O[C@H](C)[C@H]1[C@H]2/C=C/c1ccc(-c2cccc(F)c2)cn1` [VORAPAXAR]: the viability at 24 h, 30 µM was 102%.

For the next data set, the target named is T1, Proteinase-activated receptor 1 (Homo sapiens, UniProt P25116).
T1 sequence (P25116 whole entry): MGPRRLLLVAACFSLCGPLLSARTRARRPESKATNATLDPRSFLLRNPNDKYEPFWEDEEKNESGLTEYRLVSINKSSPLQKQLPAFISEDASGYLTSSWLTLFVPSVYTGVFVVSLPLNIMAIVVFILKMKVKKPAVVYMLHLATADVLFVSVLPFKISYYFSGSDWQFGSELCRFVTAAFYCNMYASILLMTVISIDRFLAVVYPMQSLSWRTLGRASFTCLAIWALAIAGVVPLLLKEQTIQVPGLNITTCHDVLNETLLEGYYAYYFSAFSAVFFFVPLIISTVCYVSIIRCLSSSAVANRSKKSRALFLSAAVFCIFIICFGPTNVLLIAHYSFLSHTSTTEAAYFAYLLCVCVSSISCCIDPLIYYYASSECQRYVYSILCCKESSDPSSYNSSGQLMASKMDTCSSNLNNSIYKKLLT
Description: Displacement of [3H]haTRAP from PAR1 in human platelet membranes after 60 mins by scintillation counting analysis. The format is cell membranes.
Conditions: not given
In short, it runs like this:
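Radioligand binding to PAR1 using a tritiated peptide ligand, phenylalanine-arginine-cyclohexylalanine-homoarginine-[³H]-tyrosine-NH₂, reported as IC50. Each value is the average of three measurements. Racemic mixtures were tested without separation. Vorapaxar, synthesized in-house, was included as the reference standard.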
On the technique in general: Displacement assays read how much labelled ligand stays bound in the presence of the test substance.
As for `OC1C[C@@H]2CCCC[C@@H]2[C@H]1/C=C/c1ccc(-c2cccc(F)c2)cn1` (mixture of isomers), the IC50 (usually the concentration that inhibits the measured activity by half) was determined as 220 nM.

`Fc1cccc(-c2ccc(/C=C/[C@H]3C(OCc4ccccc4)C[C@@H]4CCCC[C@@H]43)nc2)c1` (mixture of isomers) came in with an IC50 of 280 nM.

For the compound `CS(=O)(=O)OC1C[C@@H]2CCCC[C@@H]2[C@H]1/C=C/c1ccc(-c2cccc(F)c2)cn1` (mixture of isomers), the IC50 was determined as 6.4 nM.

As to `CN(C)C(=S)OC1C[C@@H]2CCCC[C@@H]2[C@H]1/C=C/c1ccc(-c2cccc(F)c2)cn1` (mixture of isomers), the IC50 worked out at 120 nM.

The compound `COC(=O)NC1C[C@@H]2CCCC[C@@H]2[C@H]1/C=C/c1ccc(-c2cccc(F)c2)cn1` (mixture of isomers) returned an IC50 of 980 nM.

With `CC(C)(C)OC(=O)NC1C[C@@H]2CCCC[C@@H]2[C@H]1/C=C/c1ccc(-c2cccc(F)c2)cn1` (mixture of isomers), the IC50 stood at 7800 nM.

Compound `CC(=O)NC1C[C@@H]2CCCC[C@@H]2[C@H]1/C=C/c1ccc(-c2cccc(F)c2)cn1` (mixture of isomers) came in with an IC50 of 53 nM.

Regarding `CN(C1C[C@@H]2CCCC[C@@H]2[C@H]1/C=C/c1ccc(-c2cccc(F)c2)cn1)S(C)(=O)=O` (mixture of isomers), the half-maximal inhibitory concentration (IC50) stood at 1.3 nM.

Turning to `O=C1NCC2(C[C@@H]3CCCC[C@@H]3[C@H]2/C=C/c2ccc(-c3cccc(F)c3)cn2)O1` (mixture of isomers), the 50% inhibitory concentration (IC50) is 8.6 nM.

On to `COC1(C)C[C@@H]2CCCC[C@@H]2[C@H]1/C=C/c1ccc(-c2cccc(F)c2)cn1` (mixture of isomers), for which the IC50 is 43 nM.

`COC1C[C@@H]2CCCC[C@@H]2[C@H]1/C=C/c1ccc(-c2cccc(F)c2)cn1` (mixture of isomers) returned an IC50 of 67 nM.

In the case of `CC(=O)OC1C[C@@H]2CCCC[C@@H]2[C@H]1/C=C/c1ccc(-c2cccc(F)c2)cn1` (mixture of isomers), the IC50 came to 67 nM.

On to `O=C(Nc1ccccc1)OC1C[C@@H]2CCCC[C@@H]2[C@H]1/C=C/c1ccc(-c2cccc(F)c2)cn1` (mixture of isomers), for which the IC50 came out at 360 nM.

For the compound `NC1C[C@@H]2CCCC[C@@H]2[C@H]1/C=C/c1ccc(-c2cccc(F)c2)cn1` (mixture of isomers), the IC50 was found to be 230 nM.

As for `CCOC(=O)NC1C[C@@H]2CCCC[C@@H]2[C@H]1/C=C/c1ccc(-c2cccc(F)c2)cn1` (mixture of isomers), the IC50 was determined as 2000 nM.

With `CS(=O)(=O)NC1C[C@@H]2CCCC[C@@H]2[C@H]1/C=C/c1ccc(-c2cccc(F)c2)cn1` (mixture of isomers), the IC50 came out at 50 nM.

`O=C(NC1C[C@@H]2CCCC[C@@H]2[C@H]1/C=C/c1ccc(-c2cccc(F)c2)cn1)C1CC1` (mixture of isomers) came in with an IC50 of 230 nM.

As for `CC(=O)N(C)C1C[C@@H]2CCCC[C@@H]2[C@H]1/C=C/c1ccc(-c2cccc(F)c2)cn1` (mixture of isomers), the IC50 was found to be 5.4 nM.

Regarding `CC1(O)C[C@@H]2CCCC[C@@H]2[C@H]1/C=C/c1ccc(-c2cccc(F)c2)cn1` (mixture of isomers), the IC50 stood at 33 nM.

Turning to `CC1(OC(N)=O)C[C@@H]2CCCC[C@@H]2[C@H]1/C=C/c1ccc(-c2cccc(F)c2)cn1` (mixture of isomers), the IC50 was determined as 2.7 nM.

Regarding `Fc1cccc(-c2ccc(/C=C/[C@@H]3[C@H]4CCCC[C@@H]4CC34OCCO4)nc2)c1` (racemic), the IC50 was 470 nM.

`Fc1cccc(-c2ccc(/C=C/[C@H]3[C@H]4CCCC[C@H]4CC34OCCO4)nc2)c1` (racemic) showed an IC50 of 2100 nM.

With `O=C1C[C@@H]2CCCC[C@@H]2[C@H]1/C=C/c1ccc(-c2cccc(F)c2)cn1` (racemic), the IC50 turned out to be 1100 nM.

Regarding `Fc1cccc(-c2ccc(/C=C/[C@@H]3[C@H]4CCCC[C@H]4CC34OCCO4)nc2)c1` (racemic), the IC50 is 26 nM.

`CCOC(=O)N[C@@H]1CC[C@@H]2[C@@H](C1)C[C@H]1C(=O)O[C@H](C)[C@H]1[C@H]2/C=C/c1ccc(-c2cccc(F)c2)cn1` [VORAPAXAR]: the IC50 is 1.1 nM.

Test system in the next data set: not listed separately
Nature of the data set: Metabolic stability in human liver microsomes assessed as time when 50% of compound remains. The format is ADME. To be noted: read-out: Time. On the technique in general: Liver microsomes are a subcellular fraction often used to study metabolism.
With `CS(=O)(=O)OC1C[C@@H]2CCCC[C@@H]2[C@H]1/C=C/c1ccc(-c2cccc(F)c2)cn1` (mixture of isomers), the half-life is 3.5 min.

As for `CN(C1C[C@@H]2CCCC[C@@H]2[C@H]1/C=C/c1ccc(-c2cccc(F)c2)cn1)S(C)(=O)=O` (mixture of isomers), the half-life came to 2.5 min.

Take `O=C1NCC2(C[C@@H]3CCCC[C@@H]3[C@H]2/C=C/c2ccc(-c3cccc(F)c3)cn2)O1` (mixture of isomers): the half-life was 4.4 min.

`CS(=O)(=O)NC1C[C@@H]2CCCC[C@@H]2[C@H]1/C=C/c1ccc(-c2cccc(F)c2)cn1` (mixture of isomers): the half-life was found to be 273 min.

As for `CC(=O)N(C)C1C[C@@H]2CCCC[C@@H]2[C@H]1/C=C/c1ccc(-c2cccc(F)c2)cn1` (mixture of isomers), the half-life is 5.6 min.

As to `CC1(OC(N)=O)C[C@@H]2CCCC[C@@H]2[C@H]1/C=C/c1ccc(-c2cccc(F)c2)cn1` (mixture of isomers), the half-life worked out at 4.3 min.

`Fc1cccc(-c2ccc(/C=C/[C@@H]3[C@H]4CCCC[C@H]4CC34OCCO4)nc2)c1` (racemic): the half-life came out at 4.5 min.

Take `CCOC(=O)N[C@@H]1CC[C@@H]2[C@@H](C1)C[C@H]1C(=O)O[C@H](C)[C@H]1[C@H]2/C=C/c1ccc(-c2cccc(F)c2)cn1` [VORAPAXAR]: the half-life turned out to be 83.2 min.

Test system in another data set: not listed separately
Description: Metabolic stability in rat liver microsomes assessed as time when 50% of compound remains. The format is ADME. The settings on record: read-out: Time.
Regarding `CS(=O)(=O)OC1C[C@@H]2CCCC[C@@H]2[C@H]1/C=C/c1ccc(-c2cccc(F)c2)cn1` (mixture of isomers), the half-life turned out to be 6.5 min.

For `CN(C1C[C@@H]2CCCC[C@@H]2[C@H]1/C=C/c1ccc(-c2cccc(F)c2)cn1)S(C)(=O)=O` (mixture of isomers), the half-life turned out to be 2.2 min.

`O=C1NCC2(C[C@@H]3CCCC[C@@H]3[C@H]2/C=C/c2ccc(-c3cccc(F)c3)cn2)O1` (mixture of isomers): the half-life stood at 6.7 min.

With `CS(=O)(=O)NC1C[C@@H]2CCCC[C@@H]2[C@H]1/C=C/c1ccc(-c2cccc(F)c2)cn1` (mixture of isomers), the half-life is 105 min.

`CC(=O)N(C)C1C[C@@H]2CCCC[C@@H]2[C@H]1/C=C/c1ccc(-c2cccc(F)c2)cn1` (mixture of isomers): the half-life is 5.2 min.

Consider `CC1(OC(N)=O)C[C@@H]2CCCC[C@@H]2[C@H]1/C=C/c1ccc(-c2cccc(F)c2)cn1` (mixture of isomers), for which the half-life is 5.8 min.

Turning to `Fc1cccc(-c2ccc(/C=C/[C@@H]3[C@H]4CCCC[C@H]4CC34OCCO4)nc2)c1` (racemic), the half-life was 3.4 min.

On to `CCOC(=O)N[C@@H]1CC[C@@H]2[C@@H](C1)C[C@H]1C(=O)O[C@H](C)[C@H]1[C@H]2/C=C/c1ccc(-c2cccc(F)c2)cn1` [VORAPAXAR], for which the half-life was found to be 32.4 min.
